{"source": "ChEMBL document CHEMBL3108739", "about": "“Activation and inhibition of thermosensitive TRP channels by voacangine, an alkaloid present in Voacanga africana, an African tree” (J Nat Prod, 2014)", "key": {"[1]": {"target": "T1, Transient receptor potential cation channel subfamily A member 1 (Homo sapiens, UniProt O75762)", "T1 sequence (O75762 whole entry)": "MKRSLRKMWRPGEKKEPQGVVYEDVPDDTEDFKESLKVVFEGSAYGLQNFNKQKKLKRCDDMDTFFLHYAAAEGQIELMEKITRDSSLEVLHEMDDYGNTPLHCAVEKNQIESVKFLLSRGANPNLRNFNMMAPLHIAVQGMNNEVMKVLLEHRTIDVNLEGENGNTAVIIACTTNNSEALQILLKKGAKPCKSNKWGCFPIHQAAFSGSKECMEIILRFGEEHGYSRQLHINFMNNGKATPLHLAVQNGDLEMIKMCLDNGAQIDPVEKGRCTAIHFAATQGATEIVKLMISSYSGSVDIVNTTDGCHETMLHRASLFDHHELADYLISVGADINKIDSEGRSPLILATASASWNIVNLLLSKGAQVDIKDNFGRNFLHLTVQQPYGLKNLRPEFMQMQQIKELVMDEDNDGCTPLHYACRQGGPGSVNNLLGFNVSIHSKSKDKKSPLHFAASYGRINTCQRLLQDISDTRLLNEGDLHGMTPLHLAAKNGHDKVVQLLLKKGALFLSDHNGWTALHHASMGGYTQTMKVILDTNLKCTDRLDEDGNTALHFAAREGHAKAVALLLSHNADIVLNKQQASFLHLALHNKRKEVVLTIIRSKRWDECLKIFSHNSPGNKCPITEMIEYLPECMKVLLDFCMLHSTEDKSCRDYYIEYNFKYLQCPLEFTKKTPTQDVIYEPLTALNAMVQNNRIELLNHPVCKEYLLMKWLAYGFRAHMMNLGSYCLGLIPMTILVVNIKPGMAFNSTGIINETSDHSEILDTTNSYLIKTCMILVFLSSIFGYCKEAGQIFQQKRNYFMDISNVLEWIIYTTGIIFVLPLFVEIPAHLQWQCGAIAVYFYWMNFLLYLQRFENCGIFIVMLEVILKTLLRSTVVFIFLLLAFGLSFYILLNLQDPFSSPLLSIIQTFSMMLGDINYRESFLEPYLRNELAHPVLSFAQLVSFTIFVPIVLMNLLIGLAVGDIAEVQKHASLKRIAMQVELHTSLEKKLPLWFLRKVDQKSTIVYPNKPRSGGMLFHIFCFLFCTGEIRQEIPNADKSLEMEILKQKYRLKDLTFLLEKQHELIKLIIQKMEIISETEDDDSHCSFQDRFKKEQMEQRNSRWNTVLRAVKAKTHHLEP", "assay": "Agonist activity at TRPA1 isolated from human W138 cells expressed in HEK293T cells assessed as intracellular Ca2+ influx at 100 uM by Fluo-4 AM staining-based fluorescence analysis", "format": "cell-based", "method_in_brief": "(§1)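 Tetracycline-induced (1 μg/mL) stable hTRPA1 in HEK T-REx cells, Fluo-4 AM loaded (3 μM, 1 h, 37 °C) in HEPES buffer pH 7.4 with probenecid; Ca2+ read at 37 °C. Compound 0.01−100 μM; HC-030031 30 μM pretreated 3 min. Responses as % of 5 μM ionomycin or of 100 μM AITC; TREx cells without TRPA1 as control; n = 4−8.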"}, "[2]": {"target": "Transient receptor potential cation channel subfamily M member 8 (Mus musculus) (UniProt Q8R4D5)", "sequence (Q8R4D5 whole entry)": "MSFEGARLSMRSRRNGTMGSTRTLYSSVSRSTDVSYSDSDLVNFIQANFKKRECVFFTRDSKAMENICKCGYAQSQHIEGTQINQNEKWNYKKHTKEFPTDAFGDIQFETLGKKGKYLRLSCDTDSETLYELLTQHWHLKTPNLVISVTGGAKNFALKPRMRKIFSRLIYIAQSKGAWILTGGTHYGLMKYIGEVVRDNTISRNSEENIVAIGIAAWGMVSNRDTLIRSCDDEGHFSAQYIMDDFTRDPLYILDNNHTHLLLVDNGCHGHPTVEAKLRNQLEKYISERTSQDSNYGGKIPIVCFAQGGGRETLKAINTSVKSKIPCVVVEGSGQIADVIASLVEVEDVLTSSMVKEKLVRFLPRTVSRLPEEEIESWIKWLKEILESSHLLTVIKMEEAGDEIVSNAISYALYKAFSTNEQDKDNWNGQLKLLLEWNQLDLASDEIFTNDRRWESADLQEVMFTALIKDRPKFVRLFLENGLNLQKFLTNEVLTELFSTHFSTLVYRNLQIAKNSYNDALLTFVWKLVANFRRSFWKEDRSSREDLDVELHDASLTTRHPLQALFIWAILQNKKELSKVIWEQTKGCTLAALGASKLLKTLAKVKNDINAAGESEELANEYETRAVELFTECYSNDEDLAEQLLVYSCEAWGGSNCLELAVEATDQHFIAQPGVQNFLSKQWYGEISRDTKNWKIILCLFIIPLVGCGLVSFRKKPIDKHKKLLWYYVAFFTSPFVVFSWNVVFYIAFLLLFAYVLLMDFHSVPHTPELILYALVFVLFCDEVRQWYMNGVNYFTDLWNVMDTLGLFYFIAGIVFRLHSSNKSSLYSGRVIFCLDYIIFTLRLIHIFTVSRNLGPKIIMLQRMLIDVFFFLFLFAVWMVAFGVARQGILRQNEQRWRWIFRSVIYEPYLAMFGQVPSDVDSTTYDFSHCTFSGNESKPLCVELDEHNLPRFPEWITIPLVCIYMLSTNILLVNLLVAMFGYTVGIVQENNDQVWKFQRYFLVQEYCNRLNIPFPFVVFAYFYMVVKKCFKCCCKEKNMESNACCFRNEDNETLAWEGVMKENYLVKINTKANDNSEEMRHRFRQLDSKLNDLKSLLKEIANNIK", "settings": "Dorsal root ganglion, HEK T-REx, 3 to 30 uM"}, "[3]": {"target": "T1, Transient receptor potential cation channel subfamily A member 1", "assay": "Antagonist activity at TRPA1 isolated from human W138 cells expressed in HEK293T cells assessed as AITC-induced intracellular Ca2+ influx at 100 uM by Fluo-4 AM staining-based fluorescence analysis", "format": "cell-based", "settings": "HEK-293T"}, "[4]": {"target": "T2, Transient receptor potential cation channel subfamily V member 1 (Homo sapiens, UniProt Q8NER1)", "T2 sequence (Q8NER1 whole entry)": "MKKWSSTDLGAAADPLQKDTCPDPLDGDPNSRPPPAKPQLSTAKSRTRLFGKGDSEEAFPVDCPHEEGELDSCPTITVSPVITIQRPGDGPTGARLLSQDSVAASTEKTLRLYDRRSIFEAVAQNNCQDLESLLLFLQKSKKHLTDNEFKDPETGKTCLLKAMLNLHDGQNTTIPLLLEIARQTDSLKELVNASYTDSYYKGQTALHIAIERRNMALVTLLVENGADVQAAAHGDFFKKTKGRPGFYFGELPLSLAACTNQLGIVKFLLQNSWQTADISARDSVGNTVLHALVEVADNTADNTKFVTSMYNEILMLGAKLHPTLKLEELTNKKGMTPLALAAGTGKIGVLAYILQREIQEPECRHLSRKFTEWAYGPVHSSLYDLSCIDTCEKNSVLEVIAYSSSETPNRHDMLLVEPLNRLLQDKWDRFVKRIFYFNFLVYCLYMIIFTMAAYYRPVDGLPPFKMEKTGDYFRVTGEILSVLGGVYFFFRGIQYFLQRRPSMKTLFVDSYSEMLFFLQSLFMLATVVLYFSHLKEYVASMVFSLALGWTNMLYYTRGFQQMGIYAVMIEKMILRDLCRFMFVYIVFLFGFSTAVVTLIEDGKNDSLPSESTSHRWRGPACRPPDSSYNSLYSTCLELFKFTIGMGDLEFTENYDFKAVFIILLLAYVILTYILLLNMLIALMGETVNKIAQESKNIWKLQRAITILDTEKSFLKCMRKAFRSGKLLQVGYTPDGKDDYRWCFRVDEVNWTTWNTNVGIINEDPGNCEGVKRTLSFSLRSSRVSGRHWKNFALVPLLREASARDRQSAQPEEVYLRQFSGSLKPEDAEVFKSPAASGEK", "assay": "Agonist activity at human brain TRPV1 expressed in HEK293T cells assessed as intracellular Ca2+ influx at 100 uM by Fluo-4 AM staining-based fluorescence analysis", "format": "cell-based", "settings": "HEK-293T", "method_in_brief": "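Stable hTRPV1 in HEK293T (G418 selected), Fluo-4 loaded, 37 °C. 100 μM compound alone, or pretreated 3 min before 0.01 μM capsaicin; 10 μM BCTC reference. Data as % of 10 μM capsaicin.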"}, "[5]": {"target": "Transient receptor potential cation channel subfamily M member 8 (Mus musculus) (UniProt Q8R4D5)", "settings": "Dorsal root ganglion, HEK T-REx, 100 uM"}, "[6]": {"target": "Transient receptor potential cation channel subfamily M member 8 (Mus musculus) (UniProt Q8R4D5)", "settings": "Dorsal root ganglion, HEK T-REx, 100 uM", "remark": "listed apart in the source"}, "[7]": {"target": "T2, Transient receptor potential cation channel subfamily V member 1", "assay": "Competitive antagonist activity at human brain TRPV1 expressed in HEK293T cells assessed as inhibition of CAP-induced intracellular Ca2+ influx preincubated for 3 mins followed by CAP challenge", "format": "cell-based", "settings": "HEK-293T", "method_in_brief": "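hTRPV1-HEK293T, Fluo-4 Ca2+ at 37 °C; antagonist (0.3−100 μM) preincubated 3 min then 0.01 μM capsaicin; DMSO final 0.1−1%. IC50 from dose−inhibition curves; data as % of 10 μM capsaicin.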"}, "[8]": {"target": "Transient receptor potential cation channel subfamily M member 8 (Mus musculus) (UniProt Q8R4D5)", "settings": "Dorsal root ganglion, HEK T-REx, 100 uM", "remark": "listed apart in the source"}, "[9]": {"target": "T3, Transient receptor potential cation channel subfamily V member 2 (Homo sapiens) (UniProt Q9Y5S1)", "T3 sequence (whole entry)": "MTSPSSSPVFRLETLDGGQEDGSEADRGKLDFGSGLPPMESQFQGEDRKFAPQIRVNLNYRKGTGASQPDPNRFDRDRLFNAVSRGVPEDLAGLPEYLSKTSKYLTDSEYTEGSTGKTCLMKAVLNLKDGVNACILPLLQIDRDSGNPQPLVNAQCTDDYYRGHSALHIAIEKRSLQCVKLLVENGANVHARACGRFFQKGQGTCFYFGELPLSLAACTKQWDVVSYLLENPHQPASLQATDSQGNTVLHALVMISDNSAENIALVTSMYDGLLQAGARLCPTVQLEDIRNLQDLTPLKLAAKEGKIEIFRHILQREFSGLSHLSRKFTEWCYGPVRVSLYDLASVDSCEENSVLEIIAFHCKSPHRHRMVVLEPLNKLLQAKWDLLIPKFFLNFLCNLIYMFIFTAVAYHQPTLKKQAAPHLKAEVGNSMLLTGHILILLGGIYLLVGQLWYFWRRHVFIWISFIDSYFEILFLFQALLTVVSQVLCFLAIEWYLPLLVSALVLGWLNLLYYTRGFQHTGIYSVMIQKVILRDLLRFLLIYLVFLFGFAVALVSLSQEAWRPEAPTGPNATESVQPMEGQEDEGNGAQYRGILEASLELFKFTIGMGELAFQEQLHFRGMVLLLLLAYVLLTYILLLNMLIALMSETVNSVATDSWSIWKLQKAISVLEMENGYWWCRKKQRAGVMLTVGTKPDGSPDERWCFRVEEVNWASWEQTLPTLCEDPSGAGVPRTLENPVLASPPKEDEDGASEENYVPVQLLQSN", "assay": "Antagonist activity at human TRPV2 expressed in HEK293T cells assessed as LPC-induced intracellular Ca2+ influx at 100 uM by Fluo-4 AM staining-based fluorescence analysis", "format": "cell-based", "settings": "HEK-293T", "method_in_brief": "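hTRPV2 transiently transfected into HEK293T, seeded 6 h after transfection and used 18 h later. Fluo-4 loading in probenecid-free buffer, 37 °C. Agonist 30 and 40 μM LPC; ruthenium red 5 μM as reference blocker; 100 μM compound given alone or pretreated 3 min. Read-out ΔF/F0 (%).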"}, "[10]": {"target": "T2, Transient receptor potential cation channel subfamily V member 1", "assay": "Antagonist activity at human brain TRPV1 expressed in HEK293T cells assessed as inhibition of heat-induced intracellular Ca2+ influx measured for 42 mins by fluorescence-based assay", "format": "cell-based, HEK-293T", "method_in_brief": "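hTRPV1-HEK293T, Fluo-4 loaded; antagonist pretreated 3 min, plate heated from 40 to 45 °C, Ca2+ signal recorded 42 min. Data as % of heat response; IC50 from dose curve; n = 4−10.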"}, "[11]": {"target": "T2, Transient receptor potential cation channel subfamily V member 1", "assay": "Competitive antagonist activity at […] Wistar rat DRG neurons assessed as inhibition of CAP-induced intracellular Ca2+ influx at 100 uM preincubated for 3 mins followed by CAP challenge", "format": "cell-based", "method_in_brief": "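Primary DRG neurons from 4-week-old Wistar rats, collagenase-dissociated, cultured with NGF 24−36 h. Fluo-4 Ca2+ imaging with superfusion of 0.1 μM capsaicin and 100 μM compound.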"}, "[12]": {"target": "T1, Transient receptor potential cation channel subfamily A member 1", "assay": "Agonist activity at TRPA1 isolated from human W138 cells expressed in HEK293T cells assessed as intracellular Ca2+ influx at 100 uM by Fluo-4 AM staining-based fluorescence analysis in presence of antagonist HC-030031", "format": "cell-based", "method_in_brief": "as §1"}, "[13]": {"target": "Transient receptor potential cation channel subfamily M member 8 (Mus musculus) (UniProt Q8R4D5)", "settings": "Dorsal root ganglion, HEK T-REx, 10 to 50 uM"}, "[14]": {"target": "Transient receptor potential cation channel subfamily M member 8 (Mus musculus) (UniProt Q8R4D5)", "settings": "Dorsal root ganglion, HEK T-REx, 10 to 50 uM", "remark": "listed apart in the source"}}, "note": "pIC50: −log10 of the molar value. Activity calls are given as the source filed them. The rule behind the calls is not given here.", "data": [{"smiles": "CC[C@H]1C[C@@H]2CN3CCc4c([nH]c5ccc(OC)cc45)[C@](C(=O)OC)(C2)[C@H]13", "note": "[VOACANGINE]", "values": [{"measurement": "Activity", "setting": "[1]", "result": "Active"}, {"measurement": "inhibition", "setting": "[2]", "result": "Active"}, {"measurement": "Activity", "setting": "[3]", "result": "inactive"}, {"measurement": "Activity", "setting": "[4]", "result": "inactive"}, {"measurement": "inhibition", "setting": "[5]", "result": "inactive"}, {"measurement": "inhibition", "setting": "[6]", "result": "inactive"}, {"measurement": "inhibition", "setting": "[7]", "result": "Active"}, {"measurement": "inhibition", "setting": "[8]", "result": "Active"}, {"measurement": "Activity", "setting": "[9]", "result": "inactive"}, {"measurement": "pIC50", "setting": "[10]", "result": 4.62}, {"measurement": "inhibition", "setting": "[10]; HEK-293T", "result": "Dose-dependent effect"}, {"measurement": "inhibition", "setting": "[11]", "result": "Active"}, {"measurement": "Activity", "setting": "[12]", "result": "inactive"}, {"measurement": "inhibition", "setting": "[13]", "result": "inactive"}, {"measurement": "inhibition", "setting": "[14]", "result": "Active"}]}]}
